The results in this text go back to article PMC4919474 (EBioMedicine, 2016).

For this test, the system named is Drosophila S3 cells. The test is described as follows: qHTS of OA-induced lipid droplet storage in S3 cells. In kind it is cell-based. The note with it: Drosophila melanogaster. The gist of the method: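 Drosophila S3 cells in medium with 5% FCS receive library compounds at […] (46 μM to 3 nM, 1:5 steps). Droplets are induced with 400 μM oleic acid on fatty-acid-free BSA. After 18 h, cells are fixed and stained with BODIPY 493/503 (lipid) and CellTracker Red CMTPX (cell count), then read by 488 nm laser scanning. Lipid signal is normalised to cell number; dose-response curves are fitted.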
(In qHTS, concentration-response curves come from the screen itself.)

As to `CCC/C=C/C/C=C/C=C/C=N/NN=O` [TriacsinC], the concentration giving a half-maximal response (EC50) (commonly the concentration needed to bring the measured effect to its halfway point) was 90 nM.
